ChEMBL document CHEMBL3352550, “Discovery and optimization of 4,5-diarylisoxazoles as potent dual inhibitors of pyruvate dehydrogenase kinase and heat shock protein 90” (J Med Chem, 2014)
Activity calls are given as the source filed them. No cut-off for these calls is given here.

What was measured:
[1] = target: T1, [Pyruvate dehydrogenase (acetyl-transferring)] kinase isozyme 1, mitochondrial (Homo sapiens, UniProt Q15118); test: Inhibition of recombinant PDHK1 (unknown origin) expressed in Escherichia coli at 10 uM incubated for 1 hr by ELISA
Outline: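 Recombinant His6-SUMO-PDHK1 was expressed in E. coli and purified on nickel resin. It was used at 0.25 µg/well on immobilized PDHA1 substrate (0.5 µg/well) with 10 µM ATP in 50 mM HEPES, 10 mM MgCl2 and 1 mM EGTA. Compounds were screened at 10 µM and percent inhibition was recorded. Detection used anti-p-PDHA1(S293) for 1 h and HRP secondary antibody for 1 h, then o-phenylenediamine, read at OD490.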

[2] = Apparent permeability from apical to basolateral side in human Caco2 cells; details: Caco-2
Heat shock protein HSP90 [3] = target: T2, Heat shock protein HSP90 (Homo sapiens, UniProt P07900+P08238); test: Inhibition of HSP90 in human NCI-H1299 cells assessed as reduction in AKT protein levels at 10 uM incubated for 12 hrs by immunoblotting method; format: cell-based
Outline: (§1)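 NCI-H1299 cells were treated for 12 h and lysed in RIPA buffer with protease inhibitors. Equal protein was loaded per lane, run on a gel and transferred to nitrocellulose. Membranes were blocked in TBST with 3% BSA for 1 h at room temperature, then probed with primary antibody for 2 h and secondary antibody for 1 h, both at room temperature. Bands were detected by ECL.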

[4] = Apparent permeability from basolateral to apical side in human Caco2 cells; details: Caco-2
Heat shock protein HSP90 [5] = target: T2, Heat shock protein HSP90; test: Inhibition of HSP90 in human NCI-H1299 cells assessed as reduction in HER2 protein levels at 10 uM incubated for 12 hrs by immunoblotting method; format: cell-based; outline: as §1
[6] = target: [Pyruvate dehydrogenase (acetyl-transferring)] kinase isozyme 3, mitochondrial (Homo sapiens, UniProt Q15120); test: Inhibition of recombinant PDHK3 (unknown origin) expressed in Escherichia coli incubated for 1 hr by ELISA
[7] = target: T1, [Pyruvate dehydrogenase (acetyl-transferring)] kinase isozyme 1, mitochondrial; test: Inhibition of recombinant PDHK1 (unknown origin) expressed in Escherichia coli incubated for 1 hr by ELISA
Heat shock protein HSP90 [8] = target: T2, Heat shock protein HSP90; test: Inhibition of geldanamycin-BODIPY binding to full-length HSP90 (unknown origin) by fluorescence polarization based competition assay; format: protein assay
Outline: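 Fluorescence polarization competition using full-length HSP90 and geldanamycin-BODIPY as probe.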

[9] = target: [Pyruvate dehydrogenase (acetyl-transferring)] kinase isozyme 2, mitochondrial (Homo sapiens, UniProt Q15119); test: Inhibition of recombinant PDHK2 (unknown origin) expressed in Escherichia coli incubated for 1 hr by ELISA
Heat shock protein HSP90 [10] = target: T2, Heat shock protein HSP90; test: Inhibition of HSP90 in human NCI-H1299 cells assessed as reduction in c-MET protein levels at 10 uM incubated for 12 hrs by immunoblotting method; format: cell-based; outline: as §1
NCI-H1299 [11] = test: Reduction in extracellular acidification rate in human NCI-H1299 cells at 10 uM incubated for 12 hrs; format: functional, cell-based
Outline: (§2)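 Cells pre-treated with varying concentrations of compound for 12 h, then oxygen consumption rate and extracellular acidification rate measured on an XF96 extracellular flux analyzer; ECAR/OCR ratio calculated from these readings.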

[12] = Efflux ratio in human Caco2 cells; details: Caco-2
NCI-H1299 [13] = test: Antiproliferative activity against human NCI-H1299 cells after 72 hrs by CCK8 assay; format: functional, cell-based
Outline: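 NCI-H1299 cells seeded at 3000 per well; test compound at a range of concentrations added the next day, vehicle DMSO as control; proliferation read by CCK8 kit after 72 h; IC50 derived from dose–response.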

NCI-H1299 [14] = test: Increase in ROS production in human NCI-H1299 cells at incubated for 12 hrs by DCFH-DA staining based fluorescence assay; format: functional, cell-based
Outline: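 Cells loaded with 5 µmol/L DCFH-DA in fresh medium for 30 min after compound treatment, washed with PBS, and intracellular ROS read as fluorescence intensity by flow cytometry.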

NCI-H1299 [15] = test: Increase in oxygen consumption rate/extracellular acidification rate ratio in human NCI-H1299 cells at 10 uM incubated for 12 hrs; format: functional, cell-based
Heat shock protein HSP90 [16] = target: T2, Heat shock protein HSP90; test: Inhibition of HSP90 in human NCI-H1299 cells assessed as increase in HSP70 protein levels at 10 uM incubated for 12 hrs by immunoblotting method; format: cell-based; outline: as §1
[17] = target: T1, [Pyruvate dehydrogenase (acetyl-transferring)] kinase isozyme 1, mitochondrial; details: NCI-H1299, 10 uM
NCI-H1299 [18] = test: Reduction in oxygen consumption rate in human NCI-H1299 cells at 10 uM incubated for 12 hrs; format: functional, cell-based; outline: as §2
[19] = target: [Pyruvate dehydrogenase (acetyl-transferring)] kinase isozyme 4, mitochondrial (Homo sapiens, UniProt Q16654); test: Inhibition of recombinant PDHK4 (unknown origin) expressed in Escherichia coli incubated for 1 hr by ELISA
Sequence of [Pyruvate dehydrogenase (acetyl-transferring)] kinase isozyme 4, mitochondrial (Q16654 whole entry): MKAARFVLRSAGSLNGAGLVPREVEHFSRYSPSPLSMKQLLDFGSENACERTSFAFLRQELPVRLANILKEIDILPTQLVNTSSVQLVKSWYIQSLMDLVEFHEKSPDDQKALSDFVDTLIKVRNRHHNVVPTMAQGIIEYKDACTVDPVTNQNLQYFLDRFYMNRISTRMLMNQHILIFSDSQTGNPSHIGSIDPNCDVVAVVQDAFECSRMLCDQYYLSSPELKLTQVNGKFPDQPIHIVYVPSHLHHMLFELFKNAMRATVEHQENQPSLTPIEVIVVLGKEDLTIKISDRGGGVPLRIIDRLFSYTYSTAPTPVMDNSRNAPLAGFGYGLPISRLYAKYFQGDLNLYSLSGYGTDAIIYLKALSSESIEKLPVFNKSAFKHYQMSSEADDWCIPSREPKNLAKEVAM

Sequence of [Pyruvate dehydrogenase (acetyl-transferring)] kinase isozyme 3, mitochondrial (Q15120 whole entry): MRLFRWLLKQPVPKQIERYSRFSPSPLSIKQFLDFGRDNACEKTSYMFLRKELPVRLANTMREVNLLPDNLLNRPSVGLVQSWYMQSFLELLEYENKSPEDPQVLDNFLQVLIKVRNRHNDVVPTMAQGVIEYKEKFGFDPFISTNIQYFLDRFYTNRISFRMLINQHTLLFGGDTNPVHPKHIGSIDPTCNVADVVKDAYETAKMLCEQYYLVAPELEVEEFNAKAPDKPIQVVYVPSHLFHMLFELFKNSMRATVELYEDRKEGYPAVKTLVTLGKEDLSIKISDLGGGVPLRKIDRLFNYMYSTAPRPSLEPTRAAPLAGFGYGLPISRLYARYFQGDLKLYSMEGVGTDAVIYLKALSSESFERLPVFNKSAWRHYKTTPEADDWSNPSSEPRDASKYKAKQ
T1 sequence (Q15118 whole entry): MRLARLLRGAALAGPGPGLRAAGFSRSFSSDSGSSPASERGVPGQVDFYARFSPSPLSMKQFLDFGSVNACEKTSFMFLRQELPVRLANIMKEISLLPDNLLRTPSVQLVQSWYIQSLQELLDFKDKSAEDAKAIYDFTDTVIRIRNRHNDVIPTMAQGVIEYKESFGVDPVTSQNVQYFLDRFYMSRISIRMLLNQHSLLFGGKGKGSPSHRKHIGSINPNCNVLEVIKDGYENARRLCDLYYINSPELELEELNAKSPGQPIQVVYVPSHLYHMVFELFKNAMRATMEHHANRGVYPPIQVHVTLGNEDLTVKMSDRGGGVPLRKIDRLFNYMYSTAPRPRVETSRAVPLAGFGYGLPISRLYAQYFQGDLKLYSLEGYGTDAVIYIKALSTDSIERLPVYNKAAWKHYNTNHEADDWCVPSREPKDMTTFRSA

In the case of `COc1ccccc1N1CCN(C(=O)/C=C/c2noc(-c3cc(Cl)c(O)cc3O)c2-c2ccc(O)cc2)CC1`, the inhibition [1] is reported as over 50%, the Papp A→B [2] is reported as 11.2 ×10⁻⁶ cm/s and the inhibition (Heat shock protein HSP90 [3]) is reported as “Active”. For the same compound, the Papp B→A [4] was 15.5 ×10⁻⁶ cm/s, the inhibition (Heat shock protein HSP90 [5]) was “Active” and the IC50 [6] was 5340 nM. The IC50 [7] was 604 nM, the IC50 (Heat shock protein HSP90 [8]) was 512 nM and the IC50 [9] was 1130 nM. The inhibition (Heat shock protein HSP90 [10]) was “Active”, the inhibition (NCI-H1299 [11]) was “Active” and the efflux ratio [12] was 1.38. For the same compound, the inhibition (NCI-H1299 [13]) was “Dose-dependent effect”, the IC50 (NCI-H1299 [13]; NCI-H1299, 72 h) was 9210 nM and the Activity (NCI-H1299 [14]) was “Active”. For the same compound, the Activity (NCI-H1299 [15]) was “Active”, the inhibition (Heat shock protein HSP90 [16]) was “Active” and the inhibition [17] was “Active”. The inhibition (NCI-H1299 [18]) was “Active” and the IC50 [19] was 1740 nM.
